Test results taken from publication PMC4980077 (The FEBS journal, 2016).
“Also recorded” adds a separate entry of the source.

Experiments:
[1] = Circular dichroism of AKB peptides; type: physicochemical; conditions: 0.1 M Tris pH 8.5, Jasco J-810
[2] = system: PKA:AKAP interaction; conditions: through an allosteric effect away from the D/D domain; ref [32]; cited from earlier work
[3] = system: PKG Iα; assay: 32P phosphorylation assay with PKG Iα; type: biochemical; conditions: PKG Iα 20 nM, pH 7.5; n = 3
Outline: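 Substrate was His-tagged human smAKAP (wild type, or S66D with PKA-Cα) at 10 μM. It was incubated with 20 nM recombinant kinase in 50 mM MOPS pH 7.5 containing 10 mM MgCl2, 200 μM ATP and [32P]ATP. Aliquots were quenched in 30% acetic acid at 0, 5, 10 and 15 min. Results are means ± SD of 3 independent experiments.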

[4] = system: PKA-RIα; assay: Confocal colocalization with PKA-RIα in HeLa cells; type: cell-based; conditions: transfected, confocal, PKA-RIα-mCherry
[5] = system: PKA-RIβ; assay: Confocal colocalization with PKA-RIβ-mKO2 in HeLa cells; type: cell-based; conditions: transfected, confocal, unstimulated
Outline: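 HeLa cells co-expressed GFP-tagged smAKAP (wild type, S66E or S66D) with mKO2-tagged PKA-RIα or RIβ. Cells were washed in ice-cold PBS, fixed in ice-cold 4% formaldehyde in PBS, washed twice and imaged by confocal microscopy through a 63× oil objective. Stimulated cells received calyculin A plus 8-CPT-cAMP and were imaged live.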

With IVILEYAHRLSQDILCDALQQWAC [AKB-wt] the “α-helix propensity by CD” value [1] was ~ 45%.

In the case of IVILEYAHRLpSQDILCDALQQWAC [AKB-pSer66], the “secondary structure by CD” value [1] was “no secondary structure”.

For IVILEYAHRLDQDILCDALQQWAC [AKB-S66D], the “secondary structure by CD” value [1] was “no secondary structure”.

For `Nc1cc(Cc2ccc(O)c(N)c2)ccc1O` [FMP-API-1], the “inhibition of PKA binding to AKAPs” value [2] is given as “inhibit the binding of PKA to AKAPs”.

In the case of IVILEYAHRLEQDILCDALQQWAC [AKB-S66E], the “secondary structure by CD” value [1] was “no secondary structure”.

For “His6-smAKAP: recombinant human His-tagged smAKAP (wt), called smAKAP-wt in the phosphorylation assay”, the “phosphorylation by PKG Iα compared with PKA” value [3] was “only PKA phosphorylated”.

With “smAKAP-wt-GFP: wild-type smAKAP GFP fusion expressed in transfected cells” the “colocalization with PKA-RIα” value [4] was “strong colocalization along the plasma membrane” and the “colocalization with PKA-RIβ-mKO2” value [5] was “strong colocalization along the plasma membrane; also recorded: colocalization at the plasma membrane”.
